ChEMBL document CHEMBL1127050, “Tyrosine kinase inhibitors. 1. Structure-activity relationships for inhibition of epidermal growth factor receptor tyrosine kinase activity by 2,3-dihydro-2-thioxo-1H-indole-3-alkanoic acids and 2,2'-dithiobis(1H-indole-3-alkanoic acids)” (J Med Chem, 1993)

Tests used:
[1] = target: Epidermal growth factor receptor (Homo sapiens, UniProt P00533); assay: Inhibition of EGF-stimulated EGFR tyrosine kinase activity using plasma membrane vesicles shed from cultured human A431 carcinoma cells; format: functional, cell-based, A-431
Chain of Epidermal growth factor receptor (P00533 whole entry): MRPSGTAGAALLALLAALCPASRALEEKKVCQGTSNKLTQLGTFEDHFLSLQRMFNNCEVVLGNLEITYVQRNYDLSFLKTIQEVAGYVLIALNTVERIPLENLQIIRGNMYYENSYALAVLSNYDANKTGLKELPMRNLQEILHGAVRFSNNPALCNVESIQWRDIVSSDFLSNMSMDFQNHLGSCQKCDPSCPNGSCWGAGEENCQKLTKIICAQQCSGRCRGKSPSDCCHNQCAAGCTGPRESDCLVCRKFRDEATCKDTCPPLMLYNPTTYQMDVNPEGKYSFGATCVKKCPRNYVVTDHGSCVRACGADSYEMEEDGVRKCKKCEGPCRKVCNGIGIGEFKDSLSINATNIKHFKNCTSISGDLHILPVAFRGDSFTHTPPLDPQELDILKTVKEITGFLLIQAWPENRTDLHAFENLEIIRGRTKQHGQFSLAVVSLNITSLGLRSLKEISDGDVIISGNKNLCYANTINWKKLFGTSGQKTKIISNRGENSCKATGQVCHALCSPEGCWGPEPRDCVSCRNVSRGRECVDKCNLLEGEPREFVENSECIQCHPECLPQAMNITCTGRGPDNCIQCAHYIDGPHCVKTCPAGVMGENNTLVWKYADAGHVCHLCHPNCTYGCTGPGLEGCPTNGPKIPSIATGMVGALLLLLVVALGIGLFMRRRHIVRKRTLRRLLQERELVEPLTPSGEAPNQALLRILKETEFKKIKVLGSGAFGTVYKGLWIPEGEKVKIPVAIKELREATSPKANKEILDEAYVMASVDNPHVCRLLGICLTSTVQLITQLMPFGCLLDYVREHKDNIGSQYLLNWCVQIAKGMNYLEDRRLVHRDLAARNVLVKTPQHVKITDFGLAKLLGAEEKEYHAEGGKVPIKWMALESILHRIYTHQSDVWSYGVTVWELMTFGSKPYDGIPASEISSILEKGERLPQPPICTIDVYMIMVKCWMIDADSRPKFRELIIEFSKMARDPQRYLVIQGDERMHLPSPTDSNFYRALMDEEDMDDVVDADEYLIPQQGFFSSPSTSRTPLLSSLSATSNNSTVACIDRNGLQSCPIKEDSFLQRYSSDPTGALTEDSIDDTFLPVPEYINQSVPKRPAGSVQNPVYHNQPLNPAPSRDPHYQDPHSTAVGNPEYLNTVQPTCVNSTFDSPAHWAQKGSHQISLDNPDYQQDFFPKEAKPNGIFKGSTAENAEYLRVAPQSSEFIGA
How it was run: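 EGFR source: A431 shed membrane vesicles, solubilized in 4% Triton X-100/10% glycerol, 10 μg total protein per reaction. Final buffer: 20 mM HEPES pH 7.4, 15 mM MgCl₂, 4 mM MnCl₂, 0.02% BSA, 5 μM ATP with [γ-³²P]ATP, Glu:Ala:Tyr (6:3:1) copolymer substrate, 250 ng EGF. Run 10 min at room temperature, stopped with cold TCA/pyrophosphate. Filter-bound ³²P counted. IC50 is 50% reduction of incorporation. Autophosphorylation controls included.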

Swiss 3T3 (Mus musculus) = assay: Inhibition of Swiss 3T3 mouse fibroblast proliferation

SMILES | IC50 [1] [µM] | IC50 (Swiss 3T3 (Mus musculus)) [µM]
COC(=O)Cc1c(Sc2c(CC(=O)OC)c3ccccc3n2C)n(C)c2ccccc12 | > 100 | –
COC(=O)CCC1(CCC(=O)OC)C(=S)Nc2ccccc21 | > 100 | –
COC(=O)CCCC1C(=S)Nc2ccccc21 (centres undefined) | > 100 | –
COC(=O)CCc1c(SSc2c(CCC(=O)OC)c3ccccc3n2C)n(C)c2ccccc12 | > 100 | 5.2
CN1C(=S)C(CC(=O)O)c2ccccc21 (centres undefined) | > 100 | –
COC(=O)CCCc1c(SSc2c(CCCC(=O)OC)c3ccccc3n2C)n(C)c2ccccc12 | > 100 | 1.8
COC(=O)CCCc1c(SSc2[nH]c3ccccc3c2CCCC(=O)OC)[nH]c2ccccc12 | > 100 | –
O=C(O)Cc1c(SSSc2[nH]c3ccccc3c2CC(=O)O)[nH]c2ccccc12 | – | 8
COC(=O)CC1C(=S)N(C)c2ccccc21 (centres undefined) | > 100 | –
O=C(O)CCC1(CCC(=O)O)C(=S)Nc2ccccc21 | > 100 | –
CN1C(=S)C(CCCC(=O)O)c2ccccc21 (centres undefined) | > 100 | –
Cc1ccc2[nH]c(SSc3[nH]c4ccc(C)cc4c3CCC(=O)O)c(CCC(=O)O)c2c1 | – | > 50
COC(=O)Cc1c(SSc2[nH]c3ccccc3c2CC(=O)OC)[nH]c2ccccc12 | – | 2.3
COC(=O)CCCC1C(=S)N(C)c2ccccc21 (centres undefined) | > 100 | –

More lines, main results first:

IC50 [1] [µM] | SMILES | IC50 (Swiss 3T3 (Mus musculus)) [µM]
1.62 | O=C(O)CCC1C(S)=Nc2ccccc21 (centres undefined) | 64
> 100 | COC(=O)CCN1C(=S)C(CCC(=O)OC)(CCC(=O)OC)c2ccccc21 | –
> 100 | COC(=O)CCC1C(S)=Nc2ccccc21 (centres undefined) | 16
6.7 | CN1C(=S)C(CCC(=O)O)c2ccccc21 (centres undefined) | –
> 100 | COC(=O)CCC1C(=S)N(C)c2ccccc21 (centres undefined) | –
100 | COC(=O)CC1C(=S)Nc2ccccc21 (centres undefined) | –
10.2 | O=C(O)Cc1c(SSc2[nH]c3ccccc3c2CC(=O)O)[nH]c2ccccc12 | > 50
35 | COC(=O)Cc1c(SSSc2[nH]c3ccccc3c2CC(=O)OC)[nH]c2ccccc12 | 1
4.2 | O=C(O)CCc1c(SSc2[nH]c3ccccc3c2CCC(=O)O)[nH]c2ccccc12 | 59
21 | COC(=O)CCc1c(SSc2[nH]c3ccccc3c2CCC(=O)OC)[nH]c2ccccc12 | 7.4
1.5 | Cc1cccc2c(CCC(=O)O)c(SSc3[nH]c4c(C)cccc4c3CCC(=O)O)[nH]c12 | –
33 | COC(=O)Cc1c(SSc2c(CC(=O)OC)c3ccccc3n2C)n(C)c2ccccc12 | –
53 | Cn1c(SSc2c(CC(=O)O)c3ccccc3n2C)c(CC(=O)O)c2ccccc21 | 36
3.1 | Cn1c(SSc2c(CCC(=O)O)c3ccccc3n2C)c(CCC(=O)O)c2ccccc21 | –
6.7 | O=C(O)CCCC1C(=S)Nc2ccccc21 (centres undefined) | –
2 | O=CN/C=C/c1cc(O)ccc1O [ERBSTATIN] | –
